In PMC3064798 (Nucleic Acids Research, 2011):
“Also recorded” adds a separate entry of the source.

Legend:
Assay type in all cases: biochemical
[1] = target: Klenow(exo^−) polymerase (Escherichia coli, UniProt P00582, D355A/E357A); test: PEP
In short: (§1)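 Polymerase end-point assay for single-base incorporation. 5 nM BODIPY-FL-labelled primer-1 was hybridised to 40 nM oligoTemplate-4, with the interrogation base complementary to dU. Absence of a +1 band on the 377 gel image at 100 μM counts as not active. IC50 was averaged from triplicates ± 1 SD. Incorporation bias is the analog IC50 divided by the natural-nucleotide (HOMedUTP) IC50.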

[2] = target: Taq polymerase (Thermus aquaticus, UniProt P19821); test: PEP; conditions: for IC50 values (activity in words): Taq, Not Active = no visible +1 band in 377 gel image at 100 μM
Chain of Taq polymerase (P19821 whole entry): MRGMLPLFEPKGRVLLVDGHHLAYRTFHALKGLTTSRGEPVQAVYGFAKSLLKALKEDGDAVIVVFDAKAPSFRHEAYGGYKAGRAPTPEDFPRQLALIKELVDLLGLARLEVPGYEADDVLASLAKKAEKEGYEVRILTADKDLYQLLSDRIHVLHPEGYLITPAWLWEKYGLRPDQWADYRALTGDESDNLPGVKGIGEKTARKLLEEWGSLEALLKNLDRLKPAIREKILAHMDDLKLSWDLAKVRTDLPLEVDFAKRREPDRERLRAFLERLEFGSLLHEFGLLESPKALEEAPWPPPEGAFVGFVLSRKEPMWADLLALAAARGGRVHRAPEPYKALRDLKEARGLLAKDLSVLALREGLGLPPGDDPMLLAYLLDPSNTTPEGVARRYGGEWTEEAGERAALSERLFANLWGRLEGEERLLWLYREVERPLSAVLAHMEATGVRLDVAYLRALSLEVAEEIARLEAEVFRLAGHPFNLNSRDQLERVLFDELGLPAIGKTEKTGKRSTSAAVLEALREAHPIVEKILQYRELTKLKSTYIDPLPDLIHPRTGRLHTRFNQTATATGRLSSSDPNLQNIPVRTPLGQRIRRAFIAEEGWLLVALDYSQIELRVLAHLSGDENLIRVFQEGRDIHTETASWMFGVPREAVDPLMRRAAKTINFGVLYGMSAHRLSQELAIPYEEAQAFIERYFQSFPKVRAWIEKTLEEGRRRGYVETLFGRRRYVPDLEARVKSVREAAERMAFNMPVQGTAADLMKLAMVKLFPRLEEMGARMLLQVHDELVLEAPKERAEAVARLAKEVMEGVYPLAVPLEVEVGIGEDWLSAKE
In short: as §1

[3] = target: T1, Vent(exo^−) polymerase (Thermococcus litoralis, UniProt P30317, D141A/DEL1082-1471/DEL495-1032/E143A); test: PEP; conditions: for Incorporation bias (analog IC50/HOMedUTP IC50): Vent(exo^−)
T1 sequence (P30317 with tags, fused parts or gaps D141A/E143A/DEL495-1032/DEL1082-1471): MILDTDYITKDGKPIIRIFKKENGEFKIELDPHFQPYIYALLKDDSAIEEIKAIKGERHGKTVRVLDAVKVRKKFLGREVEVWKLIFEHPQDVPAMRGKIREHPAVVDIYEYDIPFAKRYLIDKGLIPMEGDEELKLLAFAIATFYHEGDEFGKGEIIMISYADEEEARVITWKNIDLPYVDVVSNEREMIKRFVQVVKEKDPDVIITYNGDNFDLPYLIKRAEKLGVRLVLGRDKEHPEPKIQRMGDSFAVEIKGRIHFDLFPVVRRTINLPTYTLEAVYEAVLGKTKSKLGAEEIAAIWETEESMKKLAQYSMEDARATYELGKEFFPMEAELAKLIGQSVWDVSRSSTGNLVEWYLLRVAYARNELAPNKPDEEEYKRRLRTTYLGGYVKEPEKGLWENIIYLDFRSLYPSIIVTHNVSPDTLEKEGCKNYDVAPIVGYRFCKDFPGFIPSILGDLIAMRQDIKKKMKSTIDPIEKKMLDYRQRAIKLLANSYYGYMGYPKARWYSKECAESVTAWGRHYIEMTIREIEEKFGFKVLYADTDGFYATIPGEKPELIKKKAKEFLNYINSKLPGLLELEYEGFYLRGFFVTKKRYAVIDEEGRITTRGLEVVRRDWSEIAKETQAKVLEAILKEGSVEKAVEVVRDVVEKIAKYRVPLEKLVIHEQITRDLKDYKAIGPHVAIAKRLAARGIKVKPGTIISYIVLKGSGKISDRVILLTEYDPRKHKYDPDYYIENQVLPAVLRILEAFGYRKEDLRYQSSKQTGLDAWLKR
In short: as §1

[4] = target: T2, DeepVent(exo^−) polymerase (Pyrococcus sp., UniProt Q51334, D141A/DEL493-1029/E143A); test: PEP; conditions: for Incorporation bias (analog IC50/HOMedUTP IC50): DeepVent(exo^−)
T2 sequence (Q51334 with tags, fused parts or gaps D141A/E143A/DEL493-1029): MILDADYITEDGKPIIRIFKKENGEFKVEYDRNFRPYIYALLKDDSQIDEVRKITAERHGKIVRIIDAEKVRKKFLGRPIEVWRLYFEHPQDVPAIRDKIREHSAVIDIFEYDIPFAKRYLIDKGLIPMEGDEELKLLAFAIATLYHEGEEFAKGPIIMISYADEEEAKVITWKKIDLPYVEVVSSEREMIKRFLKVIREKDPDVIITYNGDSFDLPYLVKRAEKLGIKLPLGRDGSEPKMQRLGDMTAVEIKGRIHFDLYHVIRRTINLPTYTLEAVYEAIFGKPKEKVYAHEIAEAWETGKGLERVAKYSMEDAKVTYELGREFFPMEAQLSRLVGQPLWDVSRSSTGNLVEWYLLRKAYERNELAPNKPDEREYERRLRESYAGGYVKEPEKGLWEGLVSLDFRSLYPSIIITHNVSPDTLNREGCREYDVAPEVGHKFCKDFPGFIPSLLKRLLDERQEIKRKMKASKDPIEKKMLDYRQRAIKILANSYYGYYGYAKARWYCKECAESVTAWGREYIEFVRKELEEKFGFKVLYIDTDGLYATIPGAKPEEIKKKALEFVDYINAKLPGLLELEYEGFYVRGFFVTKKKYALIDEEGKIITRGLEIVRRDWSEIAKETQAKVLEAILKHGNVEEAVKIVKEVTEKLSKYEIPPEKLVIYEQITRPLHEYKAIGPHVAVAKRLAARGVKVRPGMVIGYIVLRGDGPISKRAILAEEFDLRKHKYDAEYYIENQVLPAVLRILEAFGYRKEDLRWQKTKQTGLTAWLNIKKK
In short: as §1

[5] = target: T1, Vent(exo^−) polymerase; test: Nucleotide selectivity; conditions: against a 'G' template base
In short: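 Base discrimination was measured by PEP assay. OligoTemplate-4 was replaced with 40 nM oligoTemplate-2 or oligoTemplate-5 to give mismatched template bases. For the T—G mismatch, 5 nM BODIPY-FL primer-3 was hybridised to 40 nM oligoTemplate-8. The selectivity ratio is the mismatched IC50 divided by the matched IC50.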

SMILES | IC50 [1] | Incorporation bias (analog IC50/HOMedUTP IC50) ([1]; Klenow(exo^−)) | IC50 values (activity in words) [2] | IC50 [3] | Incorporation bias (analog IC50/HOMedUTP IC50) [3] | IC50 [4] | Incorporation bias (analog IC50/HOMedUTP IC50) [4] | IC50 values (activity in words) ([1]; Klenow(exo^−), Not Active = no visible +1 band in 377 gel image at 100 μM) | Selectivity ratio (mismatched IC50/matched IC50) [5] | IC50 [2]
CC(OCc1cn([C@H]2C[C@H](O)[C@@H](COP(=O)(O)OP(=O)(O)OP(=O)(O)O)O2)c(=O)[nH]c1=O)c1ccccc1[N+](=O)[O-] (mixture of isomers) [dU.II, 5-[1-(2-Nitrophenyl)ethyloxy]methyl-2'-deoxyuridine-5’-triphosphate] | 2400 ± 100 nM | 1500 | no activity at all; also recorded: Not Active^a | 2.2 ± 0.2 nM | 1.6 | 17 ± 1 nM | 6.3 | – | – | –
CC(C)C(OCc1cn([C@H]2C[C@H](O)[C@@H](COP(=O)(O)OP(=O)(O)OP(=O)(O)O)O2)c(=O)[nH]c1=O)c1ccccc1[N+](=O)[O-] (mixture of isomers) [dU.III, 5-[1-(2-Nitrophenyl)-2-methyl-propyloxy]methyl-2'-deoxyuridine-5’-triphosphate] | – | – | none of the Family A polymerases showed any activity; also recorded: Not Active^a | 5.9 ± 0.7 nM | 4.2 | 220 ± 20 nM | 80 | Not Active^a | poorly extending the primer before revealing inhibitory effects | –
O=c1[nH]c(=O)n([C@H]2C[C@H](O)[C@@H](COP(=O)(O)OP(=O)(O)OP(=O)(O)O)O2)cc1COCc1ccccc1[N+](=O)[O-] [dU.I, 5-(2-Nitrobenzyloxy)methyl-2'-deoxyuridine-5’-triphosphate] | 48 ± 4 nM | 30 | – | 2 ± 0.1 nM | 1.4 | 4.9 ± 1 nM | 1.8 | – | – | 50000 nM
